Bioassay records (PubChem)
Insulin prom inh: inhibitors of insulin promoter-driven GFP, primary screen, imaging, TRM-6 cells (human fetal islet line), eGFP reporter, cell count; reporter expression induced with tamoxifen; inhibition, % at 2 µM; hit rate 0.9% among 130,000; AID 1273, 2008;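 active means inhibition above the mean plus 3 SD, with well images judged a real hit on visual review, cut at about 60% in these data, passing the limit was not always enough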
Ins promoter up: insulin promoter activators in MIN6 cells, imaging, high-content screening, mouse beta cells; MIN6 insulin promoter-GFP reporter; stronger effect = higher value; z-score at 5 µM; hit rate 0.3% among 190,000; AID 1625, 2009;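 active means z-score above 3 at 5 µM with at least 500 cells counted in the well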
RAM network inh: inhibitors of the yeast RAM network, primary screen, dse1pr::URA3 reporter, 5-FOA selection. inhibition, % at 50 µM. AID 868, 2007. hit rate 1.8% among 190,000. S. cerevisiae dse1pr::URA3 reporter, 5-FOA growth OD615, 2 d; analog-sensitive cbk1-as2 kinase mutant strain;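 active means inhibition above a set limit, 3 SD over mean compound inhibition, cut at about 8.4% in these data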;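 further: 0% = DMSO-only wells with no growth and 100% = 10 µM 1-NA-PP1 full growth; inhibition rescues growth on 5-FOA so higher OD means more RAM inhibition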
Yeast lifespan up: compounds extending yeast replicative lifespan, primary screen, S. cerevisiae, OD615. S. cerevisiae growth with nicotinamide; deaD strain in restrictive glucose medium. inhibition of the nicotinamide effect, % at 10 µM. hit rate 0.68% among 130,000;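 active means inhibition above a set limit, placed 3 SD over the median of all compounds, cut at about 26% in these data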;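 further: 0% = nicotinamide-treated wells and 100% = cells grown without nicotinamide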
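assay system = DeaD-strain S. cerevisiae | measured by = absorbance at 615 nm | probe or stimulus = nicotinamide 1.5 mM | buffer or medium = CSMM-D glucose medium, restrictive | times = 48 h at 30 °C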
Yeast growth inh: growth inhibitors of yeast BB579 in restrictive medium, primary screen, yeast lifespan-shortening project, S. cerevisiae; OD615, 48 h; inhibition, % at 10 µM; hit rate 0.51% among 140,000;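 active means inhibition above a set limit, 3 SD over the mean compound inhibition, cut at about 44% in these data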
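Test system: Saccharomyces cerevisiae DeaD strain BB579, replicative lifespan model yeast | Buffer or medium: Restrictive CSMM-D medium | Doses: One dose, 10 µM compound with 0.25% DMSO | Incubation: 48 h exposure, 30 °C | Detection: Culture absorbance at 615 nm | Control set: Amphotericin B at 10 µg/mL as positive control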
* = called active by the depositor; x = not tested or not shown. Rows were chosen to be rich in hits. Some 3.1% of all compounds tested hit in one or more screens of this group.

SMILES	Insulin prom inh	Ins promoter up	RAM network inh	Yeast lifespan up	Yeast growth inh
CCN(CC)S(=O)(=O)c1ccc(Cl)c(NC(=O)COc2ccccc2[N+](=O)[O-])c1	17	0.16	8.8*	7	-27
COc1ccc(C2C(C(=O)N3CCOCC3)CCC(=O)N2c2ccc(OC)cc2)cc1 (configuration not stated)	x	3.7*	1	-11	-10
O=S(=O)(c1ccccc1)N(Cc1nc(-c2ccccc2)no1)C1CCCCC1	-26	-0.31	9.2*	-4	-54
CCCOc1ccc(-c2nc(C#N)c(N3CCc4ccccc4C3)o2)cc1	31	0.1	11*	-7	-35
CC(C)(C)[C@H]1C=C(C(=O)Nc2ccccc2)O[C@@H](OCc2ccc(CO)cc2)C1	x	-0.15	10*	x	x
COc1ccc(C2CC(c3ccccc3OC(C)=O)=NN2C(=O)/C=C/c2ccccc2)cc1OC (configuration not stated)	59	x	8.5*	2	-40
C#Cc1ccc(C(=O)Nc2ccc(N3CCC(C)CC3)c(C(N)=O)c2)cc1	8	-0.26	4	x	x
NNC(=O)c1ccc(COc2cccc3ccccc23)o1	x	-0.05	x	x	x
COCC(C)NC(=O)CSc1nnc(-c2cccc(S(=O)(=O)N3CCCCC3)c2)o1 (configuration not stated)	20	-0.27	1	x	x
COC(=O)c1ccc(COc2cc(O)c3c(c2)OC(C)(C)CC3=O)cc1	-175	-0.51	10*	0	-66
Cc1ccc2nc(NCCCO)[nH]c2c1	78*	x	3	x	-21
CN1CCN(C(=O)C2=C[C@@H](c3csc4ccccc34)C[C@@H](OCc3ccc(CO)cc3)O2)CC1	x	0.23	0	x	x
O=C(Nc1cccc(O)c1)c1cc2nc(-c3ccccc3)cc(-c3ccccc3)n2n1	-11	0.1	9.7*	4	-25
CCCNc1nc(C)cc(-c2cc(C(=O)NCc3ccccc3)on2)n1	x	0.21	x	x	x
Cc1ccc([N+](=O)[O-])cc1NC(=O)c1cccs1	x	3.2*	0	x	x
CCOC(=O)C(C)(C)Sc1nc2c(cnn2-c2ccc(C)cc2)c(=O)[nH]1	100*	x	3	x	-17
Cc1ccc(/C=C/C(=O)c2ccccc2O)cc1	x	0.32	x	x	x
CSc1nsc(/C=C/Nc2ccc(C)cc2)c1C#N	-221	3.5*	6	-20	-19
COc1ccc(NC(=O)CCCn2cc([N+](=O)[O-])cn2)cc1	0	-0.26	3	x	x
Cc1ccc(OCCn2c(=O)n(C)c3ccccc32)cc1	22	-0.16	0	x	x
COC(=O)c1sc2ncccc2c1OCc1cccc(Cl)c1	17	-0.07	9.6*	-17	-27
COc1ccc(N(CCC(=O)O)S(=O)(=O)c2ccc(C)cc2C)cc1	x	0.4	1	x	x
CCC1CCCCN1C(=O)CSc1nnc(-c2ccco2)o1 (configuration not stated)	86*	-1.4	0	-5	-20
CC(=NCCN1CCN(C(C)=C2C(=O)c3ccccc3C2=O)CC1)C1=C(O)CC(C)(C)CC1=O	15	-0.62	-1	31*	-41
CNC(=S)NNC(=O)c1sc2cc(C(F)(F)F)cnc2c1-c1ccccn1	-9	0.83	8.6*	x	x
SMILES	Insulin prom inh	Ins promoter up	RAM network inh	Yeast lifespan up	Yeast growth inh
CCc1ccc(NC(=O)N(Cc2ccco2)C(C)c2cccs2)cc1 (configuration not stated)	14	-1	11*	-19	-35
Cc1ccccc1/C=N/Nc1ncnc2nc[nH]c12	x	-1.4	x	x	x
C#CCOCCOCCOCCNc1nc(N2CCN(C(=O)[C@H](CCCCN)n3cc(C(N)CO)nn3)CC2)nc(N2CCN(C(=O)[C@H](CCC(=O)O)n3cc(C(N)[C@H](C)CC)nn3)CC2)n1 (some centres not stated)	x	0.94	-1	x	x
CCC(C)(C)n1nnnc1C(c1cc2cccc(C)c2[nH]c1=O)N1CCCC1 (configuration not stated)	25	-0.4	-1	36*	-37
O=C(O)c1cc(-c2ccc(/C=N/Nc3ccc(Cl)cc3)o2)ccc1Cl	x	0.48	4	-19	95*
CCOC(=O)C(NC(=O)NCc1ccccc1OC)(OCC)C(F)(F)F (configuration not stated)	x	-0.27	1	19	-25
O=C(CSc1nnc(-c2ccccc2)n1-c1ccccc1)NCc1ccco1	-29	-0.08	5	-6	-41
